# Most compounds without a hit are left out; they make up all but 2.1% or so of the library.
# DENV2 CPE rescue: protects cells from dengue virus 2 cytopathic effect; DENV2-infected cells, cytopathic effect rescue, plate reader; CPE inhibition, % at 9.99 µM; 1.7% of 350,000 active; AID 651640; in the data active = CPE inhibition above about 20%, passing the limit was not always enough; inconclusive = no clear call, values can overlap the other calls; tested in BHK-21 cells
# XiGFP reactiv: activators of X-chromosome reactivation in mouse fibroblasts; XiGFP mouse fibroblasts, % GFP-positive cells imaging, 3 d; cells co-treated with 5-aza-dC sensitizer; scaled so ellipticine positive control = 100%; activation, % at 7.58 µM; 0.055% of 360,000 active; AID 743238;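 active = mean normalized replicate activation at least 10% and every replicate at or above 10%; inconclusive = only one of the two criteria met; inactive = mean below 10% and not all replicates reach 10%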
#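 Schedule: 3 d treatment, 15 min room-temperature fixation; system: 68-5-11 XiGFP fibroblast line; buffer or medium: DMEM plus 5-aza-dC sensitizer; control set: ellipticine 6 µM positive control; compound: one concentration, pinned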
# C2C12 statin: suppression of simvastatin myotoxicity; C2C12 myotubes + simvastatin, ATP luminescence, 48 h; scaled: DMSO 0, geranylgeraniol control 100; rescue of ATP level, % at 7.49 µM; 0.78% of 330,000 active;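 active = mean ATP rescue above about 67%, or every replicate alone reaching that limit, limit read from the data, passing the limit was not always enough; inconclusive = no clear call, values can overlap the other calls; inactive = mean under the limit and some replicate under it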;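 also: myotubes were challenged with 10 µM simvastatin during compound exposure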
# Cneo AK release: Cryptococcus neoformans lysis via adenylate kinase release; lysis activity, % at 15 µM; 0.2% of 360,000 active; C. neoformans lysis, adenylate kinase release luminescence, 4 h; normalised: neutral wells 0, clomiphene wells 100;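 active = mean lysis activity across replicates of at least 80%, whatever share of replicates individually reach that level; inactive = mean lysis activity below 80%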
#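 Test system: log-phase Cryptococcus neoformans yeast cells. Input: 5 × 10^6 yeast cells/mL. Medium: fresh YPD growth medium. Doses: single dose. Incubation: static 4 h at 37 °C with compound, 1 h detection. Measured by: luminescent adenylate kinase detection reagent. Read-out: signal increase indicating cell lysis. Benchmarks: Clomiphene.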
# A number is an active result; . = inactive; ? = inconclusive; / = no result shown; ! = a repeat was not active.
SMILES,DENV2 CPE rescue,XiGFP reactiv,C2C12 statin,Cneo AK release
C[C@@H]1CN([C@H](C)CO)C(=O)c2cc(NC(=O)CCN3CCOCC3)ccc2O[C@@H]1CN(C)Cc1ccc(Cl)c(Cl)c1,.,.,.,.
Cc1onc(-c2ccccc2)c1C(=O)Nc1ccncc1,/,/,.,.
CO/N=C/c1ccc(Sc2ccccc2N)c([N+](=O)[O-])c1,/,/,128,.
Cc1ccc(S(=O)(=O)Nc2ccc3c(c2)C(=O)N([C@H](C)CO)C[C@H](C)[C@H](CN(C)Cc2ccc(C(F)(F)F)cc2)OCCCC[C@@H](C)O3)cc1,26,.,/,.
NC(=O)[C@@H]1[C@H]2C(=O)O[C@H](c3ccccc3)[C@H](c3ccccc3)N2[C@H](c2ccc(O)cc2)[C@@]12C(=O)Nc1ccccc12,.,/,/,.
OC[C@H]1Nc2ccc(-c3cccc(F)c3)cc2[C@@H]2[C@H]1CCN2Cc1ccc(F)cc1,48,.,.,.
COc1ccc2ccccc2c1CNC(C)c1ccccc1 (stereo unspecified),36,.,.,.
C[C@@H](O)C#Cc1ccc2c(c1)O[C@H](CN(C)CC1CC1)[C@@H](C)CN([C@@H](C)CO)S2(=O)=O,/,.,.,/
COCC(=O)Nc1ccc2c(c1)OC[C@H](C)N(C(=O)c1ccncc1)C[C@H](C)[C@H](OC)CN(C)C2=O,.,.,.,.
CC(=O)N(C)C[C@@H]1Oc2cc(Br)ccc2S(=O)(=O)N([C@H](C)CO)C[C@@H]1C,36.2!,.,.,.
C[C@@H]1CN([C@@H](C)CO)S(=O)(=O)c2ccc(C3=CCCC3)cc2O[C@@H]1CN(C)Cc1ccccc1F,.,.,.,90
CS(=O)(=O)N1[C@H](C(=O)NCC2CC2)[C@@H](CO)[C@@H]2Cn3c(ccc(-c4ccccc4F)c3=O)[C@@H]21,.,.,/,/
Cc1ccc(S(=O)(=O)Nc2ccc3c(c2)C(=O)N([C@@H](C)CO)C[C@H](C)[C@@H](CN(C)C(=O)CCCN(C)C)OCCCC[C@H](C)O3)cc1,.,.,/,.
CN(C)C(=O)c1ccc(-c2ccc([C@@H]3[C@@H](CO)N(C(=O)C4CCCC4)[C@H]3C#N)cc2)cc1,29,.,.,.
C[C@H]1CN([C@@H](C)CO)C(=O)Cc2cc(NC(=O)CCCCCC(=O)Nc3ccccc3N)ccc2O[C@@H]1CN(C)CC1CCCCC1,.,.,?,.
Cc1ccc(S(=O)(=O)Nc2ccc3c(c2)CC(=O)N([C@H](C)CO)C[C@@H](C)[C@@H](CN(C)Cc2ccc(Cl)c(Cl)c2)O3)cc1,.,.,116,.
Cc1nc2nc(CSc3nnc(C)s3)cc(=O)n2[nH]1,.,.,107.0!,.
CN(C)C(=O)C[C@@H]1C[C@@H]2c3cc(NS(=O)(=O)c4ccccc4)ccc3O[C@@H]2[C@H](CO)O1,.,.,.,.
CN(C)C(=O)c1ccc(-c2ccc(C3[C@@H]4CN(C(=O)c5cnccn5)C[C@H]3N4)cc2)cc1 (stereo partly specified),.,.,/,/
COCC(=O)N(C)C[C@@H]1Oc2ncc(-c3ccccc3OC)cc2C(=O)N([C@H](C)CO)C[C@H]1C,?,.,.,.
C[C@@H]1CN([C@H](C)CO)C(=O)c2c(c3ccccc3n2C)-c2ccccc2CO[C@H]1CN(C)S(=O)(=O)c1ccc(Cl)cc1,.,.,.,107
Cc1noc(C)c1NC(=O)N[C@@H]1CC[C@H](CC(=O)N2CCN(C)CC2)O[C@@H]1CO,.,.,.,.
CCN1CCN(S(=O)(=O)c2ccc(Cl)c(C(=O)N(C)CCOc3ccc(Cl)cc3)c2)CC1,67.5,.,/,/
CCCc1cc(=O)[nH]c(SCC(=O)Nc2ccc(OCc3ccccc3)cc2)n1,.,.,.,.
Cc1ccc(S(=O)(=O)Nc2ccc3c(c2)C(=O)N([C@H](C)CO)C[C@@H](C)[C@H](CN(C)Cc2ccc(C(F)(F)F)cc2)OCCCC[C@@H](C)O3)cc1,.,.,/,118
SMILES,DENV2 CPE rescue,XiGFP reactiv,C2C12 statin,Cneo AK release
CC(C)NC(=O)N1[C@H](C(=O)N2CCC(Cc3ccccc3)CC2)[C@@H](CO)[C@@H]2Cn3c(cccc3=O)[C@@H]21,26,.,.,.
CCCCC1=CC2=C(c3ccco3)C(=O)C(C)(OC(=O)c3ccc(OC)cc3)C(=O)C2=CN1C1CC1 (stereo unspecified),52.9,.,.,.
CN(C)C(=O)c1ccc(-c2ccc([C@@H]3[C@@H](C#N)N(C(=O)C4CCC4)[C@H]3CO)cc2)cc1,.,.,.,.
CCCNC(=O)N(C)C[C@@H]1Oc2cc(C#CCC(C)C)ccc2S(=O)(=O)N([C@@H](C)CO)C[C@H]1C,36,.,.,.
C[C@@H]1CN([C@@H](C)CO)C(=O)CCCn2cc(nn2)CO[C@H]1CN(C)C(=O)Nc1cccc2ccccc12,90.9!,.,.,.
C[C@H](CO)N1C[C@H](C)[C@H](CN(C)C)Oc2ccc(NC(=O)Nc3ccc4c(c3)OCO4)cc2C1=O,.,.,.,.
O=C(c1cccc(F)c1)N1C[C@@H]2[C@H](c3ccccc31)[C@@H](CO)N2C(=O)c1cccc(F)c1,.,.,.,.
CC1CC(C)(C)N2C(=O)C3(Nc4ccccc4S3)c3cccc1c32 (stereo unspecified),/,/,.,.
CCOc1ccc(N2C(=O)CC(N(C)Cc3ccccc3)C2=O)cc1 (stereo unspecified),.,.,/,/
CO[C@H]1CN(C)C(=O)c2ccc(NC(=O)CC(F)(F)F)cc2OC[C@@H](C)N(C(=O)c2ccccc2F)C[C@H]1C,62,.,/,/
CCC(=O)Nc1ccc2c(c1)OC[C@@H](C)N(C(=O)c1ccccc1F)C[C@H](C)[C@H](OC)CN(C)C2=O,.,.,.,.
C[C@H]1CN([C@@H](C)CO)C(=O)c2cc(-c3ccccc3F)cnc2O[C@H]1CN(C)C(=O)c1ccccn1,.,.,.,.
Cn1cnc(S(=O)(=O)N2CC[C@H]3[C@H](CO)Nc4ccc(-c5ccccc5)cc4[C@H]32)c1,.,.,.,.
COc1ccccc1C#Cc1ccc2c(c1)O[C@H](CN(C)Cc1cncnc1)[C@@H](C)CN([C@H](C)CO)S2(=O)=O,.,26,.,.
C[C@@H]1CCCCO[C@@H](CN(C)S(=O)(=O)c2ccc(Cl)cc2)[C@@H](C)CN([C@H](C)CO)C(=O)c2cc(NS(C)(=O)=O)ccc2O1,22,.,.,.
C[C@H]1CCCCO[C@@H](CN(C)S(=O)(=O)c2cn(C)cn2)[C@@H](C)CN([C@@H](C)CO)C(=O)c2cc(NS(=O)(=O)c3cccs3)ccc2O1,.,.,.,.
C[C@@H]1CN([C@@H](C)CO)C(=O)c2cccc(NC(=O)c3ccncc3)c2O[C@@H]1CN(C)S(=O)(=O)c1ccc(Cl)cc1,?,.,73,.
C[C@H]1CN([C@@H](C)CO)C(=O)c2cc(NS(C)(=O)=O)ccc2O[C@H]1CN(C)C(=O)Nc1cccc2ccccc12,.,.,.,.
COc1ccc(-c2ccc3c(c2)[C@H]2[C@H](CCN2S(=O)(=O)c2ccc(OC)cc2)[C@H](CO)N3)cc1,54.4,.,.,.
COc1ccc(NC(=O)N(C)C[C@H]2Oc3c(NS(=O)(=O)c4ccc(F)cc4)cccc3C(=O)N([C@@H](C)CO)C[C@H]2C)cc1,?,.,.,.
COCCn1nnnc1C(c1ccc(C)cc1)N1CCN(Cc2ccc3c(c2)OCO3)CC1 (stereo unspecified),/,/,93,.
CCC(=O)N1[C@@H]2c3ccc(C4=CCCCC4)c(=O)n3C[C@H]1[C@H](CO)[C@H]2C(=O)N[C@H](C)c1ccccc1,92.7,.,.,.

# Bioassay records from PubChem BioAssay.
